Measurements from article PMC6986167 (Pharmacogenomics and Personalized Medicine, 2020).
Several values for one entry are separate records, joined by “and”; a condition that tells them apart may be missing. Identical values can stand only once. Like-named read-outs stand apart in the source and are kept apart here.

Key:
[1] = Minimal equilibrium rivaroxaban concentration in blood plasma by HPLC-MS; format: in vivo, patients
How it was run: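 Plasma thawed at room temperature, protein-precipitated with methanol plus 0.1% hydrogen chloride 9:1, vortexed, left 10 min, spun 9000 RCF 10 min. C18 column at 40°C, isocratic ammonium acetate/formic acid, water:acetonitrile 70:30. Validated 5–1000 ng/mL. Genotypes by real-time PCR on EDTA blood.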

[2] = AF patients, p = 0.02, cited from earlier work
[3] = data from the centers; cited from earlier work
[4] = carriership of low function allelic variants, patients on clopidogrel; cited from earlier work
[5] = test system: platelets (ADP-activated, P2Y12 Reactivity Units)

O=C(NC[C@H]1CN(c2ccc(N3CCOCC3=O)cc2)C(=O)O1)c1ccc(Cl)s1 [Rivaroxaban]
Rivaroxaban concentration, M ([1]; ABCB1 3435 C>T CT+TT, N=73): 80.6 | Rivaroxaban concentration, M ([1]; ABCB1 rs4148738 CC, N=19): 78.8 | Rivaroxaban concentration, M ([1]; ABCB1 rs4148738 CT+TT, N=84): 78.9 | Rivaroxaban concentration, M ([1]; CYP2C19*2 GA+AA, N=31): 86.2 | Rivaroxaban concentration, M ([1]; CYP2C19*2 GG, N=72): 75.7 | Rivaroxaban concentration, M ([1]; CYP3A5*3 AG+AA, N=19): 69.7 | Rivaroxaban concentration, M ([1]; CYP3A5*3 GG, N=84): 81.6 | rivaroxaban concentration ([1]; patients with HAS-BLED 3–9): 92.3 ± 64.9 | rivaroxaban concentration ([1]; patients with HAS-BLED <3): 67.2 ± 47.4 | equilibrium rivaroxaban concentration ([2]; first value of bleeding comparison): 48±30 | equilibrium rivaroxaban concentration ([2]; second value of bleeding comparison): 34 ± 26 | average level of plasma concentration of rivaroxaban [3]: 40 ng/mL | patients beyond the therapeutic range [3]: ~40% | variation of plasma concentration of rivaroxaban [3]: 15 fold

COC(=O)[C@H](c1ccccc1Cl)N1CCc2sccc2C1 [clopidogrel]
increase of risk of major adverse cardiovascular events (MACE) [4]: 1.5 fold | increase of risk of stent thrombosis [4]: 2.8 fold | Platelet reactivity units (PRU), M ([5]; ABCB1 3435 C>T CC, N=30): 136.8 PRU | Platelet inhibition rate (%), M ([5]; ABCB1 3435 C>T CC, N=30, ACS+AF patients on clopidogrel and rivaroxaban): 29.8% | Platelet inhibition rate (%), M ([5]; ABCB1 3435 C>T CT+TT, N=73): 30.9% | Platelet reactivity units (PRU), M ([5]; ABCB1 3435 C>T CT+TT, N=73): 135.5 PRU | Platelet reactivity units (PRU), M ([5]; ABCB1 rs4148738 CC (non-carriers of T), N=19): 113.3 ± 57.1 PRU and 113.3 PRU | Platelet inhibition rate (%), M ([5]; ABCB1 rs4148738 CC, N=19): 34.5% | Platelet reactivity units (PRU), M ([5]; ABCB1 rs4148738 CT+TT (T carriers), N=84): 141.0 ± 62.3 PRU and 141.0 PRU | Platelet inhibition rate (%), M ([5]; ABCB1 rs4148738 CT+TT, N=84): 29.7% | Platelet inhibition rate (%), M ([5]; CYP2C19*2 GA+AA, N=31): 28.6% | Platelet reactivity units (PRU), M ([5]; CYP2C19*2 GA+AA, N=31): 145.2 PRU | Platelet inhibition rate (%), M ([5]; CYP2C19*2 GG, N=72): 31.4% | Platelet reactivity units (PRU), M ([5]; CYP2C19*2 GG, N=72): 131.9 PRU | Platelet inhibition rate (%), M ([5]; CYP3A5*3 AG+AA, N=19): 30.4% | Platelet reactivity units (PRU), M ([5]; CYP3A5*3 AG+AA, N=19): 139.8 PRU | Platelet inhibition rate (%), M ([5]; CYP3A5*3 GG, N=84): 30.6% | Platelet reactivity units (PRU), M ([5]; CYP3A5*3 GG, N=84): 135.0 PRU | platelet inhibition level ([5]; patients with in-hospital death): 63.3% | platelet inhibition level ([5]; patients without in-hospital death): 29.6%
